Bioassay records: PubChem BioAssay, several laboratories
JMJD2C inh: human JMJD2C demethylase inhibition. GST-JMJD2C(1-420) H3K9me3 demethylation, DELFIA europium. inhibition, % at 2.35 µM. 330,000 tested, 0.069% active. AID 2099;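 active = more than half of a compound's replicate wells show inhibition beyond 50%, single wells judged on their own value; inconclusive = some, but no more than half, of replicates pass 50% inhibition; inactive = no replicate passes 50% inhibition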;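 note: signal counts dimethyl H3K9 product captured on neutravidin plate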
Rtt109 HAT inh: C. albicans Rtt109 histone acetyltransferase inhibition. Q5AAJ8. purified Rtt109/Vps75, ThioGlo CoA-SH fluorescence, 4 h. inhibition, % at 34.9 µM. 330,000 tested, 0.16% active;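 active = inhibition of at least 50% in every replicate; inconclusive = best replicate reaches 50% inhibition but some replicates fall short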
Target sequence (Q5AAJ8 whole entry, looked up): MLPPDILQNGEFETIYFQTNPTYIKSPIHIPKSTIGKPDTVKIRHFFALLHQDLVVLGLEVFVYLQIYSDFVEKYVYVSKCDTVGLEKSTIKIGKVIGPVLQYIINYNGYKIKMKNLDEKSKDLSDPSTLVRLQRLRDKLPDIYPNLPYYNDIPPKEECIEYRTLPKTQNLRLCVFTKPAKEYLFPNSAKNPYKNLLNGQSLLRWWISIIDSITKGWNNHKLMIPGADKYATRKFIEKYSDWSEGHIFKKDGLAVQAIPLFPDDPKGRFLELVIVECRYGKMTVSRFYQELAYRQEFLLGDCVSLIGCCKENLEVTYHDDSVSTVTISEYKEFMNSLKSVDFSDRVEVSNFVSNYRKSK
GRIN3A LBD mod: NR3A (human) ligand-binding domain modulation | NR3A LBD differential scanning fluorimetry, Tm shift; 0% = protein alone, 100% = glycine-bound protein | AID 1259313 | 340,000 tested, 2.5% active | Tm shift relative to glycine control, % at 25 µM;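 active = melting temperature shift of at least 10% of the positive control shift, at one fixed dose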
T cell modulator: modulates CD8 T cell binding to vesicles; 2C CD8+ T cell-vesicle binding, flow cytometry; hits give low values; response (vesicle binding), % at 7 µM; 330,000 tested, 0.068% active; AID 2052;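 active = response, share of CD8 T cells binding vesicles, and their 90th percentile fluorescence all below set limits, cut at about 80% in these data, passing the limit was not always enough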;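 note: values below 100% mean blocked vesicle binding to the CD8+ T cells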
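System: murine 2C transgenic CD8+ T lymphocytes; also added: QL9-loaded Drosophila micro-vesicles; times: binding 1.5 h at 37 °C; measured by: flow cytometry, PE anti-B7-1 (FL2) versus Alexa647 anti-CD8 (FL8), PFA-fixed; control set: Peptide-free naked vesicles (low) and QL9 vesicles with 0.7% DMSO vehicle (high)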
Numbers stand for hits. Sampled rows, rich in hits. Any-hit rate of the full collection: about 2.8%.

What do the screens show for `CSCCC(NS(=O)(=O)c1ccc(C)cc1)C(=O)NCC(C)(C)N1CCOCC1` (stereo not given)?
JMJD2C inh: inactive; Rtt109 HAT inh: inactive; GRIN3A LBD mod: inactive; T cell modulator: inactive

What do the screens show for `O=C(NNS(=O)(=O)c1ccc(Br)cc1)NC1CCCCC1`?
JMJD2C inh: inactive; Rtt109 HAT inh: inactive; GRIN3A LBD mod: 13.0; T cell modulator: inactive

How did Cc1cccc(N(Cc2ccccc2)C(=O)c2ccccc2S(C)(=O)=O)c1 do in these assays?
JMJD2C inh: inactive; Rtt109 HAT inh: inactive; GRIN3A LBD mod: inactive; T cell modulator: inactive

How did COc1cccc(/C=N/NC(=O)c2nnn(-c3nonc3N)c2CN(C)c2ccccc2)c1 do in these assays?
JMJD2C inh: inactive; Rtt109 HAT inh: inactive; GRIN3A LBD mod: 20; T cell modulator: inactive

Results for CSCCC(NC(=O)c1ccc(C)o1)C(=O)O (stereo not given) ?
JMJD2C inh: inactive; Rtt109 HAT inh: inactive; GRIN3A LBD mod: 15; T cell modulator: inactive

Results for CCC(Oc1ccccc1)C(=O)Nc1ccccc1C(=O)N1CCOCC1 (stereo not given) ?
JMJD2C inh: inactive; Rtt109 HAT inh: inactive; GRIN3A LBD mod: 13; T cell modulator: inactive

How did COc1ccc(C(=O)OCC(=O)c2c[nH]c3ccccc23)cc1OC do in these assays?
Rtt109 HAT inh: inactive; GRIN3A LBD mod: inactive; T cell modulator: inactive

How did COc1ccc(Cc2nnc(SC(C)C(=O)Nc3ccc(C(N)=O)cc3)o2)cc1 (stereo not given) do in these assays?
JMJD2C inh: inactive; Rtt109 HAT inh: inactive; GRIN3A LBD mod: inactive; T cell modulator: inactive

How did COC(=O)c1ccc(COc2ccccc2/C=C(\C#N)C(=O)Nc2c(C)cc(C)cc2C)cc1 do in these assays?
JMJD2C inh: inactive; Rtt109 HAT inh: inactive; GRIN3A LBD mod: 17.1; T cell modulator: inactive

What do the screens show for `O=C(CCN1C(=O)/C(=C/c2ccccc2)SC1=S)NCCc1ccc(O)cc1`?
JMJD2C inh: inactive; Rtt109 HAT inh: inactive; GRIN3A LBD mod: 17; T cell modulator: inactive

How did O=C(Nc1ccccc1)c1cnc2ccccc2n1 do in these assays?
JMJD2C inh: inactive; Rtt109 HAT inh: inactive; GRIN3A LBD mod: inactive; T cell modulator: inactive

How did O=C(Nc1cccc(S(=O)(=O)N2CCCC2)c1)c1cccc(OC(F)F)c1 do in these assays?
JMJD2C inh: inactive; Rtt109 HAT inh: inactive; GRIN3A LBD mod: inactive; T cell modulator: inactive

What do the screens show for `O=c1ccn([C@@H]2O[C@H](CNS(=O)(=O)C3CC3)[C@@H](O)[C@H]2O)c(=O)[nH]1`?
Rtt109 HAT inh: inactive; GRIN3A LBD mod: 14

Results for CCOc1ccccc1NC(=O)c1ccc2[nH]c(C)c(C)c2c1 ?
JMJD2C inh: inactive; Rtt109 HAT inh: inactive; GRIN3A LBD mod: inactive; T cell modulator: inactive

How did O=C(N/N=C/c1ccc2c(c1)OCO2)c1sc2cc(Cl)ccc2c1Cl do in these assays?
JMJD2C inh: inactive; Rtt109 HAT inh: inactive; GRIN3A LBD mod: inactive; T cell modulator: inactive

Results for NC(N)=NS(=O)(=O)c1ccc(NC(=S)NC(=O)/C=C/c2cccs2)cc1 ?
JMJD2C inh: inactive; Rtt109 HAT inh: inactive; GRIN3A LBD mod: 11.3; T cell modulator: inactive

Results for CSc1ccccc1NC(=O)c1cc(-c2cccnc2)nc2ccc(Br)cc12 ?
JMJD2C inh: inactive; Rtt109 HAT inh: inactive; GRIN3A LBD mod: inactive; T cell modulator: inactive

How did O=C(Nc1ccc(S(=O)(=O)Nc2cnc3ccccc3n2)cc1)c1ccc(F)cc1 do in these assays?
JMJD2C inh: inactive; Rtt109 HAT inh: inactive; GRIN3A LBD mod: inactive; T cell modulator: inactive

Results for Cc1ccc(C)c(SCC(=O)NC2CCS(=O)(=O)C2)c1 (stereo not given) ?
Rtt109 HAT inh: inactive; GRIN3A LBD mod: inactive

Results for Cc1ccc(C(=O)OCC(=O)NN2C(=O)NC3(CCC(C)CC3)C2=O)cc1 (stereo not given) ?
JMJD2C inh: inactive; Rtt109 HAT inh: inactive; GRIN3A LBD mod: inactive; T cell modulator: inactive

Results for Cc1cccc(NC(=S)N/N=C/c2ccc(Cl)c([N+](=O)[O-])c2)c1 ?
JMJD2C inh: inactive; Rtt109 HAT inh: inactive; GRIN3A LBD mod: inactive; T cell modulator: inactive

Results for COCCCn1c(SCc2ccccc2)nc2cc(OC)c(OC)cc2c1=N ?
JMJD2C inh: inactive; GRIN3A LBD mod: inactive; T cell modulator: inactive

How did O=C(NC(=S)Nc1nc(-c2ccccc2)cs1)c1cncc(Br)c1 do in these assays?
JMJD2C inh: inactive; GRIN3A LBD mod: 31; T cell modulator: inactive

Results for CCOC(=O)c1cnc(-c2ccccc2)nc1Oc1ccc(Cl)c(Cl)c1 ?
JMJD2C inh: inactive; Rtt109 HAT inh: inactive; GRIN3A LBD mod: inactive; T cell modulator: inactive

How did CC(NS(=O)(=O)c1ccc(OCC(=O)NCc2cccnc2)cc1)c1ccccc1 (stereo not given) do in these assays?
JMJD2C inh: inactive; Rtt109 HAT inh: inactive; GRIN3A LBD mod: inactive; T cell modulator: inactive

How did O=C(CN(Cc1cccs1)S(=O)(=O)c1ccc(S(=O)(=O)NC2CCCCC2)cc1)Nc1ccccc1 do in these assays?
JMJD2C inh: inactive; Rtt109 HAT inh: inactive; GRIN3A LBD mod: 13; T cell modulator: inactive

Results for COc1ccc(-c2cc(-c3ccccc3)nc(SCC(=O)Nc3ncc(C)s3)c2C#N)cc1 ?
JMJD2C inh: inactive; Rtt109 HAT inh: inactive; GRIN3A LBD mod: 20; T cell modulator: inactive

What do the screens show for `Clc1cccc(Nc2nc(-c3cccnc3)cs2)c1`?
JMJD2C inh: inactive; Rtt109 HAT inh: inactive; GRIN3A LBD mod: 27; T cell modulator: inactive

How did CCCCCCc1cc2cc(-c3nnc(-c4ccccc4OC)o3)c(=O)oc2cc1O do in these assays?
JMJD2C inh: inactive; Rtt109 HAT inh: inactive; GRIN3A LBD mod: 23.8; T cell modulator: inactive

Results for O=C(CN1C(=O)NC2(CCc3ccccc32)C1=O)c1ccc(Br)cc1 (stereo not given) ?
JMJD2C inh: inactive; Rtt109 HAT inh: inactive; GRIN3A LBD mod: inactive; T cell modulator: inactive

How did Oc1c(/C=C/C=C/C=Nc2ccccc2)sc(=S)n1Cc1ccccc1 do in these assays?
JMJD2C inh: inactive; GRIN3A LBD mod: 10; T cell modulator: inactive

What do the screens show for `Cc1cccc(C(=O)Oc2ccccc2/C=N/Nc2ccc([N+](=O)[O-])cc2)c1`?
JMJD2C inh: inactive; Rtt109 HAT inh: inactive; GRIN3A LBD mod: 14; T cell modulator: inactive

How did NC(=S)Nc1nc2ccccc2[nH]c1=O do in these assays?
JMJD2C inh: inactive; T cell modulator: inactive

How did O=C(CN(CCc1ccccc1)S(=O)(=O)c1ccc(Cl)cc1)N/N=C/c1ccc2c(c1)OCO2 do in these assays?
JMJD2C inh: inactive; Rtt109 HAT inh: inactive; GRIN3A LBD mod: 13; T cell modulator: inactive

Results for O=C(O)c1cccc(-c2ccc(/C=N/Nc3ccc([N+](=O)[O-])cc3)o2)c1 ?
JMJD2C inh: inactive; Rtt109 HAT inh: inactive; GRIN3A LBD mod: 12; T cell modulator: inactive

How did Cn1c(=O)c2[nH]c(Cc3ccsc3)nc2n(C)c1=O do in these assays?
Rtt109 HAT inh: inactive; GRIN3A LBD mod: inactive

What do the screens show for `O=c1cc(-c2ccccc2Cl)oc2cccc(O)c12`?
JMJD2C inh: inactive; Rtt109 HAT inh: inactive; GRIN3A LBD mod: inactive; T cell modulator: inactive

How did NCC(=O)NCC(=O)NC[C@H]1O[C@@H](n2ccc(=O)[nH]c2=O)[C@H](O)[C@@H]1O do in these assays?
Rtt109 HAT inh: inactive; GRIN3A LBD mod: inactive
